ChEMBL document CHEMBL1140391, “8-Substituted 3,4-dihydroquinolinones as a novel scaffold for atypical antipsychotic activity” (Bioorg Med Chem Lett, 2005)

How the values were obtained:
D(2) dopamine receptor = D(2) dopamine receptor (Homo sapiens, UniProt P14416); assay: Binding affinity against Dopamine receptor D2 expressed in CHO cells; type: cell-based
How it was run: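 Radioligand binding with [³H]spiperone on membranes of CHO cells expressing human DA D₂ receptors. Membranes and radioligand were incubated 120 min with or without varying compound concentrations. Haloperidol at high concentration defined nonspecific binding. Bound label was separated by vacuum filtration and counted by liquid scintillation. IC₅₀ was fitted by nonlinear regression and converted to Ki with Cheng–Prusoff.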

[1] = biological target: 5-hydroxytryptamine receptor 2A (Homo sapiens, UniProt P28223); assay: Binding affinity for 5-hydroxytryptamine 2A receptor expressed in 3T3 cells; type: cell-based
How it was run: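 [³H]Ketanserin displacement on membranes of Swiss 3T3 cells expressing human 5-HT2A receptors. Incubation was 120 min across varying compound concentrations. Nonspecific binding came from high unlabeled ketanserin. Bound and free label were separated by vacuum filtration, and bound label was quantified by liquid scintillation. Percent inhibition of specific binding was fitted by nonlinear regression to give IC₅₀, then converted to Ki with Cheng–Prusoff.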

Sequence of 5-hydroxytryptamine receptor 2A (P28223 whole entry): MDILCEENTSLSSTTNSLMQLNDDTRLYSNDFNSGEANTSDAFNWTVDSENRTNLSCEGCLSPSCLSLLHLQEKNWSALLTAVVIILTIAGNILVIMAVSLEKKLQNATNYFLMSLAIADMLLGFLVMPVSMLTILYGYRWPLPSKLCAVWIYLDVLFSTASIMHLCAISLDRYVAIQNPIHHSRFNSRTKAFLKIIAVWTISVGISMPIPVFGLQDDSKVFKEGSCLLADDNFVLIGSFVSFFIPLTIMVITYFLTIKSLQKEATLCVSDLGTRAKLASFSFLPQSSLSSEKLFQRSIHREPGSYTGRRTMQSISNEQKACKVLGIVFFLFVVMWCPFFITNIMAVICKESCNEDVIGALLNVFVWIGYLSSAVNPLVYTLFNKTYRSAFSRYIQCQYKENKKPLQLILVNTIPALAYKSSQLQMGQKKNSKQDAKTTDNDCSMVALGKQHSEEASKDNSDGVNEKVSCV
Sequence of D(2) dopamine receptor (P14416 whole entry): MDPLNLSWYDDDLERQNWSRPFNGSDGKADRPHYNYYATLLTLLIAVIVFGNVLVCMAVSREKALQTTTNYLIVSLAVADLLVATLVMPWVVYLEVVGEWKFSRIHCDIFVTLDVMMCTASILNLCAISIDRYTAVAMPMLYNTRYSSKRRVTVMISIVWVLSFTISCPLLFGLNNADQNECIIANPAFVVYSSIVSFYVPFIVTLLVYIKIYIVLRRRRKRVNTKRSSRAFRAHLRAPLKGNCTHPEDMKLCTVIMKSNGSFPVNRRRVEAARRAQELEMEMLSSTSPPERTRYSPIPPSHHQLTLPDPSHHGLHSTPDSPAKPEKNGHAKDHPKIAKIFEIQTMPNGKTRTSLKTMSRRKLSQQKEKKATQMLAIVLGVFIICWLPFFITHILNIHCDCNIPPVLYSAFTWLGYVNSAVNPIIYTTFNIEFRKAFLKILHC

SMILES | Ki (D(2) dopamine receptor) [nM] | Ki [1] [nM]
CC1(C)CCNc2c(CCN3CCN(c4nsc5ccccc45)CC3)cccc21 | 59 | 0.18
CC(=O)N1CCC(C)c2cccc(CCN3CCN(c4nsc5ccccc45)CC3)c21 (configuration not stated) | 17 | 0.3
Cc1cc(CCN2CCN(c3noc4ccccc34)CC2)c2c(c1)C(C)CC(=O)N2 (configuration not stated) | 35 | 0.28
O=C1CCc2cccc(CCN3CCN(c4nsc5ccccc45)CC3)c2N1 | > 100 | 0.28
CC1CC(=O)Nc2c(CCN3CCN(c4noc5ccccc45)CC3)cc(F)cc21 (configuration not stated) | > 100 | 0.28
CC(=O)N1CCC(C)c2c(C)ccc(CCN3CCN(c4nsc5ccccc45)CC3)c21 (configuration not stated) | 12 | 0.75
CC1(C)CCNc2c(CCN3CCN(c4nsc5ccccc45)CC3)cc(F)cc21 | 55 | 0.28
CC(=O)N1CCC(C)c2cc(F)cc(CCN3CCN(c4noc5ccccc45)CC3)c21 (configuration not stated) | 29 | 0.29
CC1CC(=O)N(C)c2c(CCN3CCN(c4nsc5ccccc45)CC3)cccc21 (configuration not stated) | 81 | 0.17
CC(=O)N1CCC(C)c2cc(F)cc(CCN3CCN(c4nsc5ccccc45)CC3)c21 (configuration not stated) | 18 | 0.44
CC1Cc2cccc(CCN3CCN(c4nsc5ccccc45)CC3)c2NC1=O (configuration not stated) | 73 | 1.06
CC(=O)N1CCC(c2ccccc2)c2cccc(CCN3CCN(c4nsc5ccccc45)CC3)c21 (configuration not stated) | 12 | 2.15
CC1CC(=O)Nc2c(CCN3CCN(c4nsc5ccccc45)CC3)cc(Cl)cc21 (configuration not stated) | > 100 | 0.05
CC1CC(=O)Nc2c(CCN3CCN(c4noc5ccccc45)CC3)cccc21 (configuration not stated) | > 100 | 190
CC(=O)N1CCC(C)c2c(C)ccc(CCN3CCN(c4noc5ccccc45)CC3)c21 (configuration not stated) | 17 | 0.32
CC1CCN(C(=O)c2ccccc2)c2c(CCN3CCN(c4nsc5ccccc45)CC3)cccc21 (configuration not stated) | 16 | 0.61
CC1CC(=O)Nc2c(CCN3CCN(c4n[s+]([O-])c5ccccc45)CC3)cc(F)cc21 (configuration not stated) | 92 | 2.23
CC1CCN(C(=O)C2CCCCC2)c2c(CCN3CCN(c4nsc5ccccc45)CC3)cccc21 (configuration not stated) | 25 | 0.59
CC(=O)N1CCC(C)c2cc(Cl)cc(CCN3CCN(c4nsc5ccccc45)CC3)c21 (configuration not stated) | > 50 | 0.31
O=C1CC(c2ccccc2)c2cccc(CCN3CCN(c4nsc5ccccc45)CC3)c2N1 (configuration not stated) |  | 0.18
Cc1ccc(CCN2CCN(c3nsc4ccccc34)CC2)c2c1C(C)CC(=O)N2 (configuration not stated) | 11 | 0.13
CC1CC(=O)Nc2c(CCN3CCN(c4nsc5ccccc45)CC3)cc(F)cc21 (configuration not stated) | 15 | 0.17
CC1CC(=O)Nc2c(CCN3CCN(c4nsc5ccccc45)CC3)cccc21 (configuration not stated) | 21 | 0.22
COc1cccc(CC(=O)N2CCC(C)c3cccc(CCN4CCN(c5nsc6ccccc56)CC4)c32)c1 (configuration not stated) | 4 | 1.07
